Reference: ChEMBL document CHEMBL3861974, “Discovery of a Selective Aurora A Kinase Inhibitor by Virtual Screening” (J Med Chem, 2016)
The source made the active and inactive calls. The rule behind the calls is not given here.

Legend:
Aurora kinase A [1] = target: T1, Aurora kinase A (Homo sapiens, UniProt O14965); assay: Inhibition of His-tagged human Aurora A kinase ([…] residues) expressed in Escherichia coli BL21 (DE3) Rosetta cells using biotinylated STK2 substrate incubated for 30 mins by HTRF assay
T1 sequence (O14965 whole entry): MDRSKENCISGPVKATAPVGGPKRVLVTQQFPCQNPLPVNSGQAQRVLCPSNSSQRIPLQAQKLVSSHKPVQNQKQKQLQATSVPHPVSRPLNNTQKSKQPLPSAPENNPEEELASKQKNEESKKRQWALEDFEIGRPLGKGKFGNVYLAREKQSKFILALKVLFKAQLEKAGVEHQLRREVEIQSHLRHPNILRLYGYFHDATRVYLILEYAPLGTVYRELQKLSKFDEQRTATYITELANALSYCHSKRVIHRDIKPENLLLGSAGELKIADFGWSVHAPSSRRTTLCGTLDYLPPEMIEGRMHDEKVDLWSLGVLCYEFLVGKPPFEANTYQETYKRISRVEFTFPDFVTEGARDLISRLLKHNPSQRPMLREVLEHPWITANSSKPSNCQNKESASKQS

[2] = Glutathione reactivity at 30 uM assessed as GSH adduct formation after 24 hrs in presence of 5 mM GSH, pH 7.4 buffer at 37 degC by LC-MS method
Procedure, shortened: (§1)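 Test compound at 30 µM was incubated with 5 mM GSH in H2O/CH3CN (4:1) at 37 °C and followed by LC-MS over 24 h. The GSH adduct was identified by MS. Parent was quantified by integrating its 310 nm absorption peak against 9-methylcarbazole as internal control. Values are the average of two independent experiments.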

Aurora kinase B [3] = target: T2, Aurora kinase B (Homo sapiens, UniProt Q96GD4); assay: Binding affinity to human Aurora B kinase expressed in Escherichia coli BL21 cells incubated for 1 hr by active site directed binding competition assay
T2 sequence (Q96GD4 whole entry): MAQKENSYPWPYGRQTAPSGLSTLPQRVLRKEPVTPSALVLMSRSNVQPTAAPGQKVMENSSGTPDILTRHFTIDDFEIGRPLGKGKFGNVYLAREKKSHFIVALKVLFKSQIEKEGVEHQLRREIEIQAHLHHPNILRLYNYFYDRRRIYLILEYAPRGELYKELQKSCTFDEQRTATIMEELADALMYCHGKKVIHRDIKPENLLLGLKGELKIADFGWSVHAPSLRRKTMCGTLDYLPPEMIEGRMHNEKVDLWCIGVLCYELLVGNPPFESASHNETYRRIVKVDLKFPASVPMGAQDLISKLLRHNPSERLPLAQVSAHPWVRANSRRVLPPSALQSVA
Procedure, shortened: (§2)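 Kinome scan of 456 kinases using an active-site-directed binding competition assay, followed by determination of binding affinities (Kd). Aurora B in this scan was free enzyme without INCENP.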

Aurora kinase C = target: T3, Aurora kinase C (Homo sapiens, UniProt Q9UQB9); assay: Binding affinity to human Aurora C kinase expressed in Escherichia coli BL21 cells incubated for 1 hr by active site directed binding competition assay; procedure, shortened: as §2
T3 sequence (Q9UQB9 whole entry): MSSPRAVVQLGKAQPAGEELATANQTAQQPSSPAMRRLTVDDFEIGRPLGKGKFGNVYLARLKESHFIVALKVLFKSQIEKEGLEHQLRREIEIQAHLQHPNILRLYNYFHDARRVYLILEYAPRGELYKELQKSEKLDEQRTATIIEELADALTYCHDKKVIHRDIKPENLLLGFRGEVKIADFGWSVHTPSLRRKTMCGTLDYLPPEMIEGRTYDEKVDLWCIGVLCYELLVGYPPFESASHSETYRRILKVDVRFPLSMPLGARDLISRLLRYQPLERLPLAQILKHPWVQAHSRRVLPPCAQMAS

[4] = target: Death-associated protein kinase 2 (Homo sapiens, UniProt Q9UIK4); assay: Binding affinity to human DAPK2 expressed in Escherichia coli BL21 cells incubated for 1 hr by active site directed binding competition assay; procedure, shortened: as §2
Sequence of Death-associated protein kinase 2 (Q9UIK4 whole entry, canonical isoform): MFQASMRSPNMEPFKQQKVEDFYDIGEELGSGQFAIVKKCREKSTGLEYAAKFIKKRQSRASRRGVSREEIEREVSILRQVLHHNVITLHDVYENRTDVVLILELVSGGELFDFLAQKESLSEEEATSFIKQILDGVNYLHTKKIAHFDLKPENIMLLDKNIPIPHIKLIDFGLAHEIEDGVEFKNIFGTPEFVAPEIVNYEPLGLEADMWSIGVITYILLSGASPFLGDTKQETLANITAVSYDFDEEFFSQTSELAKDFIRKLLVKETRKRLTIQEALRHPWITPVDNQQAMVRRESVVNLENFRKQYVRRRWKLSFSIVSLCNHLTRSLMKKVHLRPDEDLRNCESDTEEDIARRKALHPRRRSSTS

[5] = target: Phosphatidylinositol 4,5-bisphosphate 3-kinase catalytic subunit gamma isoform (Homo sapiens, UniProt P48736); assay: Binding affinity to human PIK3CG expressed in Escherichia coli BL21 cells incubated for 1 hr by active site directed binding competition assay; procedure, shortened: as §2
Sequence of Phosphatidylinositol 4,5-bisphosphate 3-kinase catalytic subunit gamma isoform (P48736 whole entry, canonical isoform): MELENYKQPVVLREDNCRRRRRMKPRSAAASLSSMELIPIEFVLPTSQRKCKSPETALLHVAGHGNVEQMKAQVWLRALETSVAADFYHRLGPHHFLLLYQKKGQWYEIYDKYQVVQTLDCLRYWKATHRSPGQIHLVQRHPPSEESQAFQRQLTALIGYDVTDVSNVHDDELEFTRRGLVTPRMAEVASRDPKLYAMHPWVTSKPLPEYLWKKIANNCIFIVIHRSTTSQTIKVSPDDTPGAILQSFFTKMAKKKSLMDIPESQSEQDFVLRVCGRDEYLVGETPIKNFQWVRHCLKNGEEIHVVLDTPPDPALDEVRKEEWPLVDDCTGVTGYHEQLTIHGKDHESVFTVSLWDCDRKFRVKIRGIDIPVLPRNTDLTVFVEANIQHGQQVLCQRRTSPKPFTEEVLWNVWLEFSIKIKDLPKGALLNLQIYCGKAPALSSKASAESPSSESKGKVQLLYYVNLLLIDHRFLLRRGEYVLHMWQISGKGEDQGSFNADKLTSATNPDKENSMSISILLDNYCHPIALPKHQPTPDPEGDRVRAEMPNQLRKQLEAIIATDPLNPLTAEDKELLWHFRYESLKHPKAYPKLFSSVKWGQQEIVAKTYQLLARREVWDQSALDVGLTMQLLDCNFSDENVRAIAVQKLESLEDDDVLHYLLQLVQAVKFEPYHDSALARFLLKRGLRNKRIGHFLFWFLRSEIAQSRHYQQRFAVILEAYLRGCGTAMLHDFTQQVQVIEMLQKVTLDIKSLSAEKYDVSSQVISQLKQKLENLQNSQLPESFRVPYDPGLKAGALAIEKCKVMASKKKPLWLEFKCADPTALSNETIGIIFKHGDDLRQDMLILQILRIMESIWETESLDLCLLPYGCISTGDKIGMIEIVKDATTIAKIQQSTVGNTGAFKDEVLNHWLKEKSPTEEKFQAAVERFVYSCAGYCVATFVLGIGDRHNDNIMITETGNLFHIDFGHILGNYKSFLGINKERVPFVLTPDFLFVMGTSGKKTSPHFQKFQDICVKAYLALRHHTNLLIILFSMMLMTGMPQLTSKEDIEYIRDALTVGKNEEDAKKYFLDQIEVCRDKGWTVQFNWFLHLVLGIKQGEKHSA

[6] = target: Macrophage colony-stimulating factor 1 receptor (Homo sapiens, UniProt P07333); assay: Binding affinity to auto-inhibited human CSF1R expressed in Escherichia coli BL21 cells incubated for 1 hr by active site directed binding competition assay; procedure, shortened: as §2
Sequence of Macrophage colony-stimulating factor 1 receptor (P07333 whole entry, the tested form may be a part): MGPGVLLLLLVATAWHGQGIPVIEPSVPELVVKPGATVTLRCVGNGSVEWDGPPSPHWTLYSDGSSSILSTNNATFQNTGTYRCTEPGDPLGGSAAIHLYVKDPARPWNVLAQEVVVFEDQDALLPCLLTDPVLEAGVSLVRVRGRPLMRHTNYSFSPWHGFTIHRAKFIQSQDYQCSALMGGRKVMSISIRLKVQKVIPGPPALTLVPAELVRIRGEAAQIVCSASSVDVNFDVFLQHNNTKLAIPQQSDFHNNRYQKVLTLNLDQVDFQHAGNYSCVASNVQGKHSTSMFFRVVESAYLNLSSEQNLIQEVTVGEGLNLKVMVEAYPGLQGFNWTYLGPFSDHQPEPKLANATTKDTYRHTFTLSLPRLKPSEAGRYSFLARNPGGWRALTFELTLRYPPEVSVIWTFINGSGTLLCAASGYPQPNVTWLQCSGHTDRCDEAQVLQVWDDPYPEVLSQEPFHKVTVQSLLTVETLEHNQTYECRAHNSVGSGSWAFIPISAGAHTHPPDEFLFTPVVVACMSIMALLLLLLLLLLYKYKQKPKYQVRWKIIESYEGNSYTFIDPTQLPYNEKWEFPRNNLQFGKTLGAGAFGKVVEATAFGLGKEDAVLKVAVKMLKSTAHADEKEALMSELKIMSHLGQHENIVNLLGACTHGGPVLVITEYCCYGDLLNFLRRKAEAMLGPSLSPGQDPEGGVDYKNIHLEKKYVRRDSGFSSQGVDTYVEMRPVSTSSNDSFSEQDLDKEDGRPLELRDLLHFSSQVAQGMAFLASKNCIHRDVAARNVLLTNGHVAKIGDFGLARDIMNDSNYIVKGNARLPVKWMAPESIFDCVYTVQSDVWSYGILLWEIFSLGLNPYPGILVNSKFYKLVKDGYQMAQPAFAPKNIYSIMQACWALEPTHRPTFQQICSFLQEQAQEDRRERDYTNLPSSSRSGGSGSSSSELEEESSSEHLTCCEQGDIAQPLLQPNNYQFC

[7] = target: T4, Aurora kinase A (Homo sapiens) (UniProt O14965); assay: Binding affinity to His-tagged human Aurora A kinase ([…] residues) expressed in Escherichia coli BL21 (DE3) Rosetta cells assessed as reduction in Aurora A binding to TPX-labeled human TPX2 N-terminal domain (1 to 43 residues) at 125 uM incubated for 30 mins by microscale thermophoresis method
T4 sequence (whole entry): T1 sequence (O14965 whole entry)

Aurora kinase A [8] = target: T1, Aurora kinase A; assay: Inhibition of His-tagged human Aurora A kinase ([…] residues) expressed in Escherichia coli BL21 (DE3) Rosetta cells using biotinylated STK2 substrate incubated for 30 mins in presence of 0.002 uM TPX2 by HTRF assay
Procedure, shortened: (§3)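 Biochemical kinase inhibition was read by HTRF with 20 µM ATP. Aurora B was assayed as its complex with the activator INCENP. For Aurora A, IC50 curves were recorded at different TPX2 concentrations.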

Aurora kinase A [9] = target: T1, Aurora kinase A; assay: Inhibition of His-tagged human Aurora A kinase ([…] residues) expressed in Escherichia coli BL21 (DE3) Rosetta cells using biotinylated STK2 substrate incubated for 30 mins in presence of 2 uM TPX2 by HTRF assay; procedure, shortened: as §3
[10] = target: T4, Aurora kinase A (Homo sapiens); assay: Inhibition of Aurora A kinase localization at spindle microtubules in human HeLa Kyoto cells at 10 uM incubated for 20 hrs; assay type: cell-based
Procedure, shortened: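 HeLa Kyoto cells were treated overnight, then immunostained for Aurora A and TPX2 with DNA counterstain. Aurora A at spindle microtubules versus centrosomes was assessed by fluorescence imaging.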

HeLa Kyoto = assay: Increase in mitotic index in human HeLa Kyoto cells incubated for 20 hrs; assay type: functional, cell-based
Procedure, shortened: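 HeLa Kyoto cells were incubated overnight with compound, and the fraction of mitotic cells was scored. The experiment was repeated twice; mean ± SD.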

Aurora kinase A [11] = target: T1, Aurora kinase A; assay: Inhibition of Aurora A kinase autophosphorylation at Thr288 in human HeLa Kyoto cells incubated for 20 hrs; assay type: cell-based
Aurora kinase B [12] = target: T2, Aurora kinase B; assay: Inhibition of Aurora B kinase in human HeLa Kyoto cells assessed as effect on distribution of phspho-histone H3 ser10 level incubated for 20 hrs
Aurora kinase B [13] = target: T2, Aurora kinase B; assay: Inhibition of Aurora B kinase in human HeLa Kyoto cells assessed as induction of accumulation of cells at 8N DNA contant incubated for 48 hrs at 10 uM by flow cytometry; assay type: cell-based
Procedure, shortened: (§4)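 Cells were treated for 48 h, stained with propidium iodide, and DNA content was analysed by flow cytometry. Cells with 8N and 16N DNA content were scored as a readout of defective cytokinesis.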

Aurora kinase B [14] = target: T2, Aurora kinase B; assay: Inhibition of Aurora B kinase in human HeLa Kyoto cells assessed as induction of accumulation of cells at 16N DNA contant incubated for 48 hrs at 10 uM by flow cytometry; assay type: cell-based; procedure, shortened: as §4
[15] = target: T4, Aurora kinase A (Homo sapiens); assay: Inhibition of Aurora A kinase in human HeLa Kyoto cells assessed as induction of defective chromosome alignment during metaphase at 10 uM incubated for 20 hrs; assay type: cell-based
Procedure, shortened: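 HeLa Kyoto cells were treated overnight and stained for pThr288 Aurora A, α-tubulin and DNA. Cells with chromosomes not aligned on the metaphase plate were scored. Experiment repeated twice, SD. Rescue variant: cells transfected with GFP-Aurora A wild-type, Arg137Ala or Trp277Ala before treatment; only highest expressers analysed, ≥100 cells per condition.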

[16] = Glutathione reactivity at 30 uM assessed as retention time for GSH adduct formation after 24 hrs in presence of 5 mM GSH, pH 7.4 buffer at 37 degC by LC-MS method; procedure, shortened: as §1

Compound: CCc1ccc(/N=C2\S/C(=C\c3ccnc(Nc4ccc(C(=O)O)cn4)c3)C(=O)N2C)cc1
- IC50 (Aurora kinase A [1]): 2 nM
- Drug metabolism [2]: 50%
- Stability [2]: Stable
- Kd (Aurora kinase B [3]): 10.1 nM
- Kd (Aurora kinase C): 10.8 nM
- Kd [4]: 450 nM
- Kd [5]: 1500 nM
- Kd [6]: 120 nM
- Activity [7]: Active
- IC50 (Aurora kinase A [8]): 1.7 nM
- IC50 (Aurora kinase A [9]): 1400 nM
- inhibition [10]: Active
- Activity (HeLa Kyoto): Dose-dependent effect
- IC50 (Aurora kinase A [11]): 760 nM
- IC50 (Aurora kinase B [12]): > 25000 nM
- inhibition (Aurora kinase B [13]): Active
- inhibition (Aurora kinase B [14]): Active
- inhibition [15]: Active
- Retention time [16]: 1.29 min
